Assay results as given in ChEMBL document CHEMBL1121810, “Antihypertensive activity of 6-arylpyrido[2,3-d]pyrimidin-7-amine derivatives” (1981).

Experiments:
Type in all cases: functional
Conditions in all cases: route oral
[1] = tested on: Rattus norvegicus; assay: Effect on heart rate of spontaneously hypertensive rats, 18 hr after peroral administration of 50 mg/kg of compound
Procedure, shortened: (§1)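 Heart rate was derived from the pulsatile arterial pressure signal in conscious catheterized male SHR (22-24 weeks, 250-350 g), with continuous monitoring sampled 3 min per 30 min. Drug was given by gavage as a 4% gum acacia suspension at 2 mL/kg, dose as free base, to groups of 3-4 rats with mean pressure >150 mmHg. Individual 30-min means were compared with pretreatment values.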

[2] = tested on: Rattus norvegicus; assay: Effect on heart rate of spontaneously hypertensive rats, 10 hr after peroral administration of 10 mg/kg of compound; procedure, shortened: as §1
[3] = tested on: Rattus norvegicus; assay: Effect on heart rate of spontaneously hypertensive rats, 2 hr after peroral administration at 50 mg/kg; procedure, shortened: as §1
[4] = tested on: Rattus norvegicus; assay: Effect on heart rate of spontaneously hypertensive rats, 10 hr after peroral administration at 50 mg/kg; procedure, shortened: as §1
[5] = tested on: Rattus norvegicus; assay: Maximum percent decrease in heart rate of spontaneously hypertensive rats, 5 hours after peroral administration of 50 mg/kg of compound
Procedure, shortened: (§2)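 Conscious male SHR (Kyoto-Wistar origin, 22-24 weeks, 250-350 g; mean BP >150 mmHg, pulse pressure >25 mmHg) with indwelling catheters, ~0.8 mL heparinized saline/day. Dosed by gavage as a 4% gum acacia suspension, 2 mL/kg, free-base doses, 3-4 rats per group. Heart rate was derived from the pulsatile pressure signal, sampled 3 min every 30 min, and 30-min means were compared with pretreatment values.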

[6] = tested on: Rattus norvegicus; assay: Effect on heart rate of spontaneously hypertensive rats, 2 hr after peroral administration of 10 mg/kg of compound; procedure, shortened: as §1
[7] = tested on: Rattus norvegicus; assay: Maximum percent decrease in heart rate of spontaneously hypertensive rats, 8 hours after peroral administration of 50 mg/kg of compound; procedure, shortened: as §2
[8] = tested on: Rattus norvegicus; assay: Effect on heart rate of spontaneously hypertensive rats, 24 hr after peroral administration at 50 mg/kg; procedure, shortened: as §1
[9] = tested on: Rattus norvegicus; assay: Maximum percent decrease in heart rate of spontaneously hypertensive rats, 6 hours after peroral administration of 50 mg/kg of compound; procedure, shortened: as §2
[10] = tested on: Rattus norvegicus; assay: Blood pressure rating in spontaneously hypertensive rats, 2 hr after peroral administration of 50 mg/kg of compound
Procedure, shortened: (§3)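 Conscious male SHR (Kyoto-Wistar origin, 22-24 weeks, 250-350 g) with indwelling catheters, given about 160 units heparin/day in saline. Only rats with mean blood pressure >150 mmHg and pulse pressure >25 mmHg were used, in groups of 3-4. Dosing was oral gavage at 2 mL/kg in 4% gum acacia suspension, as free base. Pressure was sampled 3 min of every 30 min, and 30-min means were compared with pretreatment values.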

[11] = tested on: Rattus norvegicus; assay: Blood pressure rating in spontaneously hypertensive rats, 24 hr after peroral administration of 50 mg/kg of compound; procedure, shortened: as §3
[12] = tested on: Rattus norvegicus; assay: Blood pressure rating in spontaneously hypertensive rats, 10 hr after peroral administration of 50 mg/kg of compound; procedure, shortened: as §3
[13] = tested on: Rattus norvegicus; assay: Maximum percent decrease in heart rate of spontaneously hypertensive rats, 2 hours after peroral administration of 50 mg/kg of compound; procedure, shortened: as §1
[14] = tested on: Rattus norvegicus; assay: Maximum percent decrease in heart rate of spontaneously hypertensive rats, 3 hours after peroral administration of 50 mg/kg of compound; procedure, shortened: as §1
[15] = tested on: Rattus norvegicus; assay: Effect on heart rate of spontaneously hypertensive rats,18hours after peroral administration of 50 mg/kg of compound; procedure, shortened: as §1
[16] = tested on: Rattus norvegicus; assay: Effect on heart rate of spontaneously hypertensive rats, 24 hr after peroral administration of 10 mg/kg of compound; procedure, shortened: as §1
[17] = tested on: Rattus norvegicus; assay: Maximum percent decrease in heart rate of spontaneously hypertensive rats, 28 hours after peroral administration of 50 mg/kg of compound; procedure, shortened: as §1
[18] = tested on: Rattus norvegicus; assay: Max effect on heart rate of spontaneously hypertensive rats, 3-5 hr after peroral administration of 10 mg/kg of compound; procedure, shortened: as §1
[19] = tested on: Rattus norvegicus; assay: Maximum effect on heart rate of spontaneously hypertensive rats, 3-5 hr after peroral administration of 10 mg/kg of compound; procedure, shortened: as §1
[20] = tested on: Rattus norvegicus; assay: Maximum effect on heart rate of spontaneously hypertensive rats, 18 hours after peroral administration of 10 mg/kg of compound; procedure, shortened: as §1
[21] = tested on: Rattus norvegicus; assay: Effect on heart rate of spontaneously hypertensive rats, 2 hr after peroral administration of 3 mg/kg of compound; procedure, shortened: as §1
[22] = tested on: Rattus norvegicus; assay: Effect on heart rate of spontaneously hypertensive rats, 24 hr after peroral administration of 3 mg/kg of compound; procedure, shortened: as §1

SMILES	Activity rating [3]	Activity rating [4]	Activity rating [8]	also measured
Cc1ncc2cc(-c3c(C)cccc3Cl)c(N)nc2n1	1	2	–	Activity rating [1]: 2; Activity rating [2]: 2; Decrease [5]: 30%; Activity rating [6]: 2
Cc1nc(C)c2cc(-c3ccccc3C)c(N)nc2n1	0	0	0	Decrease [7]: 11%
Cc1cccc(-c2cc3cncnc3nc2N)c1C	0	0	0	–
CCc1ncc2cc(-c3ccccc3Cl)c(N)nc2n1	0	0	0	–
Cc1ncc2cc(-c3ccc(Cl)c(Cl)c3)c(N)nc2n1	0	0	–	–
Cc1ncc2cc(-c3c(C)cccc3Br)c(N)nc2n1	0	1	0	Decrease [5]: 18%
Cc1nc(C)c2cc(-c3c(Cl)cccc3Cl)c(N)nc2n1	2	3	–	Activity rating [1]: 2; Decrease [9]: 32%
Nc1nc2nc(/C=C/c3ccccc3)ncc2cc1-c1c(Cl)cccc1Cl	–	–	–	Activity rating [10]: 0; Activity rating [11]: 0; Decrease [9]: 13%; Activity rating [12]: 1
Nc1nc2nc(C3CC3)ncc2cc1-c1c(Cl)cccc1Cl	–	–	–	Activity rating [10]: 0; Activity rating [11]: 0; Activity rating [12]: 0
Cc1ncc2cc(-c3cccc(Br)c3C)c(N)nc2n1	0	0	0	–
Cc1ncc2cc(-c3ccco3)c(N)nc2n1	–	–	–	Activity rating [10]: 0; Activity rating [11]: 0; Activity rating [12]: 0
Nc1nc2nc(C3CC3)ncc2cc1-c1ccccc1Br	–	–	–	Activity rating [10]: 0; Activity rating [11]: 0; Activity rating [12]: 0
Nc1nc2ncncc2cc1-c1cccnc1	0	0	0	–
CCc1ccccc1-c1cc2cncnc2nc1N	3	0	0	Decrease [13]: 33%
CCc1ccccc1-c1cc2cnc(C)nc2nc1N	0	0	0	–
Cc1cc(C)c(-c2cc3cnc(C)nc3nc2N)c(C)c1	1	0	0	Decrease [13]: 18%
Cc1cccc(C)c1-c1cc2cncnc2nc1N	1	0	–	Decrease [14]: 12%
Nc1nc2ncncc2cc1-c1ccccc1C(F)(F)F	0	0	0	–
Nc1nc2ncncc2cc1-c1c(Cl)cccc1Br	1	2	–	Activity rating [15]: 1; Activity rating [16]: 1; Activity rating [2]: 1; Decrease [17]: 28%; Activity rating [6]: 1
Nc1nc2ncncc2cc1-c1ccccc1Br	0	1	–	Activity rating [1]: 1; Activity rating [18]: 0; Decrease [5]: 16%
Cc1ncc2cc(-c3c(Cl)cccc3Br)c(N)nc2n1	2	2	2	Activity rating [19]: 1; Decrease [5]: 26%; Activity rating [20]: 0
Cc1ncc2cc(-c3cccc(C)c3C)c(N)nc2n1	0	0	0	–
Cc1ncc2cc(-c3c(C)cccc3C)c(N)nc2n1	0	0	0	–
Clc1cccc(Cl)c1NC1=NCCN1 [CLONIDINE]	–	–	–	Activity rating [21]: 0; Activity rating [22]: 2
